Sampled rows, rich in hits. Any-hit rate of the full collection: about 1.8%.
TbMetRS inhib – Trypanosoma brucei MetRS inhibition. 360,000 tested, 0.4% active. inhibition, % at 11.9 µM. purified T. brucei MetRS, ATP depletion, Kinase-Glo luminescence;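 active = inhibition above a per-plate cutoff of the control wells' mean inhibition plus 3 SD, cut at about 5.5% in these data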;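 note: 0% = DMSO wells median and 100% = median of wells with control inhibitor compound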
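Assay system: T. brucei methionyl-tRNA synthetase, purified | Medium: HEPES buffer with MgCl2, KCl, DTT, spermine, BSA, pyrophosphatase | Compound: 11.9 µM single point | Incubation: 15 min enzyme-compound preincubation, 2 h reaction, 10 min detection, 25 °C | Measured by: Kinase-Glo luciferase luminescence reporting remaining unconsumed ATP | Measure: % inhibition normalized to control-well medians | Replication: Singlicate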
iPSC survival up – increases survival of single human iPS cells; hiPSC single-cell survival, ATPlite luminescence; 100% = ROCK inhibitor wells, 0% = DMSO; survival enhancement, % at 20 µM; 360,000 tested, 0.044% active; AID 602274; in the data active = survival enhancement above about 18%;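 note: cells exposed to compounds for 16 hours before the ATP read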
PREPL inh – inhibitors of human prolyl oligopeptidase-like enzyme PREPL; Q4J6C6; recombinant PREPL, fluorescence polarization activity-based probe; inhibition, % at 5.96 µM; 320,000 tested, 0.68% active;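 note: 0% = enzyme with DMSO and 100% = wells lacking enzyme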
SKN-1 block – blocks SKN-1 activity in C. elegans; C. elegans VP596 Pgst-4::GFP/RFP ratio, acrylamide-induced, 24 h; inhibition, % at 21.8 µM; 360,000 tested, 0.49% active;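 active = interference check ratio from 0.5 to 1.5 plus GFP to RFP signal ratio inhibition reaching or exceeding a fixed threshold, cut at about 30% in these data, passing the limit was not always enough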
eLon inh – inhibitors of E. coli Lon protease | P0A9M0 | purified E. coli Lon protease, fluorescence polarization | inhibition, % at 7.94 µM | 360,000 tested, 0.42% active | AID 602123; in the data active = inhibition above about 13%, passing the limit was not always enough;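 note: 0% = enzyme with probe and DMSO and 100% = no enzyme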
Target sequence (P0A9M0 whole entry, looked up): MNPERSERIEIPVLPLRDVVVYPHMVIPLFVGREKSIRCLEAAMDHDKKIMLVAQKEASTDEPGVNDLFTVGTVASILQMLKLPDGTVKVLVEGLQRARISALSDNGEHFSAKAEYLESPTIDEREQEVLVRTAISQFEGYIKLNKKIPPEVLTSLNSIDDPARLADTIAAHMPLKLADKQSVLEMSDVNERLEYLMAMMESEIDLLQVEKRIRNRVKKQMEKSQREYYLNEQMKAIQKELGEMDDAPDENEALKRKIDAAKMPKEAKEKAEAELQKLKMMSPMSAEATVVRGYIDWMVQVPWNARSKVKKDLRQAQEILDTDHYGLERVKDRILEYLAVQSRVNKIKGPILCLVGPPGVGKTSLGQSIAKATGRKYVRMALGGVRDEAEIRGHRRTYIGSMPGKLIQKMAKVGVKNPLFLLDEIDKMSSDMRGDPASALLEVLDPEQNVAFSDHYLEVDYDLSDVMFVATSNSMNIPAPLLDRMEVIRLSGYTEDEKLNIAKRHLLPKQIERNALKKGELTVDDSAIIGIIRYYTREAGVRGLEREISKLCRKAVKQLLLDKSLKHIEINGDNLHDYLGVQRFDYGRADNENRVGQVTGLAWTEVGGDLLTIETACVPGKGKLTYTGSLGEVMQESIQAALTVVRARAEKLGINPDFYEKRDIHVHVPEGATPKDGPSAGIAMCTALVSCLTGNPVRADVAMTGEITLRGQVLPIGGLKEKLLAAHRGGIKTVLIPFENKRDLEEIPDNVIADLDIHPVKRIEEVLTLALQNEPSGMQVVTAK
MT1-MMP act inh – MT1-MMP (human) activation inhibition; HT1080 RFP-PRO-GFP cells, GFP/RFP ratio fluorescence, overnight; percent of plate control window, DMSO zero; GFP/RFP ratio change, % at 20 µM; 360,000 tested, 0.061% active; AID 651647;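 active = GFP/RFP ratio change of at least 30% with cell ATP level not reduced by more than half and red fluorescence within 50% of control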
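Assay system – RFP-PRO-GFP reporter HT1080 cells · Compound dosing – single dose of 20 µM compound, 1% DMSO final · Incubation – overnight compound exposure at 37 °C · Measure – GFP/RFP fluorescence ratio · Benchmarks – DMSO wells and RFP-L50D-GFP cells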
PREPL inh cf – confirmation of human PREPL enzyme inhibitors; shares compounds with PREPL inh; recombinant PREPL, fluorescence polarization activity probe; inhibition, % at 5.96 µM; 2,000 tested, 67% active;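 note: 0% = protein with DMSO and 100% = wells lacking protein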
The depositor's hits bear a star; nt = no result given. Cut-off read from the data, not from the text of the source, unless noted: active = inhibition above about 43%; inactive = the rest.

SMILES	TbMetRS inhib	iPSC survival up	PREPL inh	SKN-1 block	eLon inh	MT1-MMP act inh	PREPL inh cf
Clc1ccc2nc(-c3ccccn3)c(Nc3ccc4c(c3)OCO4)n2c1	0	-2	67*	11	-12	4	54*
COc1ccc(Nc2nc(N)nc(CN3CCc4ccccc4C3)n2)cc1	-1	-5	43*	11	5	4	33
O=C(NC(=S)Nc1ccc(N2CCN(C(=O)c3ccccc3)CC2)cc1)c1cccs1	0	0	51*	2	0	-19	43
CCOc1cc(/C=C2/SC(=S)NC2=O)ccc1OC(=O)c1ccco1	-2	0	66*	9	-32	-14	67*
CCCn1c(N)c(C(c2ccc(C(=O)OC)cc2)N2CCN(c3ccccc3)CC2)c(=O)[nH]c1=O (centres undefined)	0	-4	15	-6	4	3	nt
COc1cc(-c2nc3c[n+](CC(=O)c4ccccc4)ccc3n2C)cc(OC)c1OC	0	-1	53*	11	-17	1	21
COc1ccc(NC(=O)NCCN2CCN(c3cc(OC)ccc3OC)CC2)cc1	-1	0	7	17	1	2	nt
CCN(CC(=O)NCCc1ccc(F)cc1)Cc1nc2ccccc2c(=O)[nH]1	0	1	9	-4	-12	-3	nt
CC(C)Nc1nnc(SCC(=O)Nc2ccc3c(c2)C(=O)c2ccccc2C3=O)s1	0	-1	44*	4	-1	-10	52*
C/C(=N\NC(=O)Cc1cccn1C)c1cccs1	0	0	-1	14	-6	0	nt
COc1ccc(NS(=O)(=O)c2ccc(N/N=C(\C)c3ccncc3)c([N+](=O)[O-])c2)cc1	1	2	58*	-2	-7	-3	49*
CN(NC(=O)Nc1ccccc1)c1cnn(C)c(=O)c1Cl	-1	0	22	-3	6	0	nt
Oc1c(C=C2N=c3ccccc3=N2)sc(=S)n1-c1ccc(F)cc1	1	-1	4	19	-46	-5	nt
C=C1C(=O)OC2C=C(CO)C3OC3C3OC3(C)CC(OC(=O)/C(=C/C)COC(C)=O)C12 (centres undefined)	0	-1	nt	-11	-10	-5	nt
CCCCCC(=O)NC(=S)Nc1ccc(N2CCOCC2)cc1	1	-1	3	10	-2	2	nt
C[C@H]1CN([C@@H](C)CO)C(=O)c2cc(NC(=O)Nc3cccc4ccccc34)ccc2O[C@@H]1CN(C)Cc1ccc(-c2ccccc2)cc1	0	-4	48*	-12	7	8	45*
COc1cccc(C2CC(c3ccccc3)Nc3nc(N)nn32)c1 (centres undefined)	0	-2	40	4	11	1	nt
CCc1cc(=O)oc2c(C)c(OC(C)C(=O)NC3CC(C)(C)NC(C)(C)C3)ccc12 (centres undefined)	1	0	49*	4	-3	1	38
CCNC(=S)NNC(=O)c1cc(C)on1	-1	-1	14	-2	0	-4	nt
CCOc1ccc(CN(C)C(=O)c2cc(S(=O)(=O)N3CCCC3)ccc2C)cc1	0	0	13	0	12	1	nt
O=C(O)C[C@@H](CNC(=O)COc1ccc2ccc(=O)oc2c1)c1ccc(Cl)cc1	0	1	1	-12	-8	-2	nt
NC(=O)Nc1ccc(C(=O)OCC(=O)Nc2cccc(S(=O)(=O)NC3=NCCCCC3)c2)cc1	-1	0	-15	-11	-5	-7	nt
O=C(C#Cc1ccccc1)c1ccco1	0	2	3	-4	0	-2	nt
O=C(O)c1ccccc1NS(=O)(=O)c1ccc(NN=Cc2ccccc2F)c([N+](=O)[O-])c1	0	6	55*	7	-20	8	56*
Cc1[nH]c(=O)[nH]c(=O)c1C=CC(=O)NC(CO)CS(=O)Cc1ccccc1 (centres undefined)	0	2	nt	2	-5	2	nt
SMILES	TbMetRS inhib	iPSC survival up	PREPL inh	SKN-1 block	eLon inh	MT1-MMP act inh	PREPL inh cf
OCc1nc2ccccc2n1CCOc1ccccc1	0	0	6	2	1	-1	nt
CC(C)NC(=O)COC(=O)c1ccccc1CSC1=NCCS1	-1	0	0	-7	-4	-2	nt
CC1=Nc2ccccc2/C1=C\c1sc(Nc2ccc(C)cc2)nc1O	0	-2	52*	9	-38	-3	46*
CCN(CC(=O)Nc1c(F)cccc1F)C(=O)c1ccc(-n2cncn2)c([N+](=O)[O-])c1	2	0	-3	16	2	2	nt
CC(=O)n1cc([C@@H]2C=C(C(=O)N3CCN(C)CC3)O[C@H](OCc3ccc(CO)cc3)C2)c2ccccc21	0	1	46*	-6	-3	-9	52*
Cc1ccc(-n2c(SCC(=O)N(C)C3CCS(=O)(=O)C3)nc3ccccc3c2=O)c(C)c1 (centres undefined)	0	1	53*	-3	-4	1	0
O=[N+]([O-])c1ccc(CN2CCN(c3ccc([N+](=O)[O-])cc3)CC2)cc1	0	0	45*	6	1	-8	51*
COC(=O)C1(C(=O)OC)c2cc3c(cc2CN(S(=O)(=O)c2ccc(C)cc2)C1CC(C)=O)OCO3 (centres undefined)	-1	nt	nt	-5	nt	7	nt
CCN1CCc2c(sc(NC(=O)Nc3ccc(Cl)c(Cl)c3)c2C(N)=O)C1	0	5	70*	0	-269	-186	54*
c1ccc(-c2nc(NCc3ccco3)c3ccccc3n2)nc1	0	-2	47*	-6	2	8	47*
Cc1ccc(Nc2nc(-c3sc(C)nc3C)cs2)cc1	-1	-1	46*	6	-9	-9	32
COC(=O)c1ccc(N2CCN(c3ccccc3)CC2)c(NC(=O)C2CC2)c1	0	0	50*	12	3	7	39
CC1CCCCN1CCNS(=O)(=O)c1ccc2c(c1)oc(=O)n2C (centres undefined)	0	1	-2	3	-6	0	nt

Source: PubChem (several laboratories)
